# Published values gathered from unrelated publications.
# Protocols differ between the studies behind these lines.
# Target: Serine/threonine-protein kinase RIO1 (RIOK1, Homo sapiens, UniProt Q9BRS2)
# One construct used (Q9BRS2 1-568): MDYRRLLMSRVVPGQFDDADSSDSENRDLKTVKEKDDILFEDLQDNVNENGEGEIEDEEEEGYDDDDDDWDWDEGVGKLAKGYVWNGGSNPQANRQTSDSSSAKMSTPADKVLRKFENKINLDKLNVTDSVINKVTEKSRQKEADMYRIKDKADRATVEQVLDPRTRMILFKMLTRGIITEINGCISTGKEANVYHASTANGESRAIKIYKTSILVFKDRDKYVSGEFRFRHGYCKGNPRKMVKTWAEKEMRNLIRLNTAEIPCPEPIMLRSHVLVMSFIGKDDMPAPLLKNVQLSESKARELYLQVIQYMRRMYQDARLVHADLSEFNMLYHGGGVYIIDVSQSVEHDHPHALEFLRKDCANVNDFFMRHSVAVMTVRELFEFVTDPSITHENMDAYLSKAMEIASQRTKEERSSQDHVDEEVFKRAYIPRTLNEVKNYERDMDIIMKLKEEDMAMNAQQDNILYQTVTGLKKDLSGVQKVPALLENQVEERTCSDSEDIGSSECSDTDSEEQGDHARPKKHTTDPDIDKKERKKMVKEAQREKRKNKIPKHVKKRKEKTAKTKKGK
SMILES,effect on,technique,concentration,remaining binding [%]
Nc1ncc2c(n1)-c1c([nH]c3ccc(C#CC4CC4)cc13)CCCC2,binding,competition with immobilised ligand,1 µM,80
O=C(c1ccc(Nc2ncc(Cl)c(-c3cc4ccccc4s3)n2)cc1)N1CCC(N2CCCC2)CC1,binding,competition with immobilised ligand,1 µM,0
COc1ccc2c(c1)O[C@@H](c1ccc(OC)c(OC)c1)C[C@H]2NC(=O)C1(c2ccc3c(c2)OC(F)(F)O3)CC1,cell-free assay,competition with immobilised ligand,1 µM,100
CCN1CCN(Cc2ccc(C(=O)Nc3ccc(C)c(Oc4ccc5c(c4)CC(=O)N5)c3)cc2C(F)(F)F)CC1,binding,competition with immobilised ligand,1 µM,90
COc1cnc(Nc2cccc(S(N)(=O)=O)c2)nc1N1CCN(c2ccccc2)C(=O)C1,binding,competition with immobilised ligand,1 µM,49
CN(C)C(=O)Cn1cc(-c2nc(C3(c4ccc(-c5cnc(N)nc5)cc4)CC3)no2)cn1,cell-free assay,competition with immobilised ligand,1 µM,100
FC(F)(F)Oc1cccc(-c2cnc3ccc(-c4ccncc4)nn23)c1,cell-free assay,competition with immobilised ligand,5 µM,17
CC1CCCN1c1nccc(-c2cnn3ncccc23)n1 (stereo not shown),binding,,1 µM,100
O=C(c1ccc(Nc2nccc(-c3cc4ccccc4s3)n2)cc1)N1CCC(N2CCCC2)CC1,binding,competition with immobilised ligand,1 µM,0.1
CN(C)c1nccc(-c2cnc3ncccn23)n1,binding,,1 µM,100
C=CC(=O)N1CCC(C(=O)NCC(=O)N2CCN(c3nc(-c4cnc(N)nc4C(F)F)nc(N4CCOCC4)n3)CC2)CC1,binding,competition with immobilised ligand,1 µM,98
O=S(=O)(NC1CCC(c2cc(F)ccc2F)(S(=O)(=O)c2ccc(Cl)cc2)CC1)C(F)(F)F (stereo not shown),cell-free assay,competition with immobilised ligand,1 µM,98
CN(C)c1ncc(F)c(-c2cnn3ncccc23)n1,binding,,1 µM,100
COc1ncc2cc3ccccc3nc2c1C#N,cell-free assay,competition with immobilised ligand,5 µM,93
C[C@@H]1CCN(c2nccc(-c3cnn4ncccc34)n2)C1,binding,,1 µM,75
N#Cc1ccc(Nc2ccc3[nH]c(=O)[nH]c3c2)c(Cl)c1,cell-free assay,competition with immobilised ligand,1 µM,100
O=C(NCC1CCOCC1)c1n[nH]cc1NC(=O)c1c(F)cccc1F,binding,competition with immobilised ligand,1 µM,88
CN(c1nccc(-c2cnn3ncccc23)n1)C1CC1,binding,,1 µM,100
COc1ccc2cc(OCC3(C(=O)O)CN(C(=O)c4ccc(F)cc4)C3)ccc2c1,cell-free assay,competition with immobilised ligand,1 µM,100
COc1ccnn2ncc(-c3ccnc(N(C)C)n3)c12,binding,,1 µM,100
Cc1nc(Cc2cccc(C(F)(F)F)c2)sc1-c1ccc(C(N)=O)nc1,cell-free assay,competition with immobilised ligand,1 µM,94
O=C(NCCCN1CCOCC1)c1ccc(Nc2nccc(-c3cc4ccccc4s3)n2)cc1,binding,competition with immobilised ligand,1 µM,0.1
